Measured values taken from ChEMBL document CHEMBL2331335, “Synthesis of hemslecin A derivatives: a new class of hepatitis B virus inhibitors” (Bioorg Med Chem Lett, 2013).

What was measured:
Hepatitis B virus [1] = assay: Antiviral activity against HBV infected in human HepG2.2.15 cells assessed as inhibition of viral e antigen production; assay type: functional, organism-based; details: HepG2 2.2.15
Summary of the method: (§1)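 Assayed in HBV-producing HepG 2.2.15 cells, with tenofovir as positive control. HBsAg, HBeAg and HBV DNA replication were each measured, and IC50 was taken as the compound concentration giving 50% inhibition of the given marker.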

Hepatitis B virus [2] = assay: Antiviral activity against HBV infected in human HepG2.2.15 cells assessed as inhibition of viral DNA replication; assay type: functional, organism-based; details: HepG2 2.2.15; summary of the method: as §1
Hepatitis B virus [3] = assay: Antiviral activity against HBV infected in human HepG2.2.15 cells assessed as inhibition of viral surface antigen production; assay type: functional, organism-based; details: HepG2 2.2.15; summary of the method: as §1
[4] = Cytotoxicity against human HepG2.2.15 cells; assay type: cell-based, HepG2 2.2.15
Summary of the method: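 Cytotoxicity was tested in HepG 2.2.15 cells alongside the anti-HBV assay. CC50 was taken as the compound concentration required to destroy 50% of the cells.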

[5] = Selectivity index, ratio of CC50 for human HepG2.2.15 cells to IC50 for HBV infected in human HepG2.2.15 cells assessed as inhibition of viral e antigen production; assay type: functional
Summary of the method: (§2)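 Selectivity index was calculated as CC50 (HepG 2.2.15 cytotoxicity) divided by IC50 for the given marker (HBV DNA replication, HBeAg or HBsAg), all measured in HepG 2.2.15 cells.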

[6] = Selectivity index, ratio of CC50 for human HepG2.2.15 cells to IC50 for HBV infected in human HepG2.2.15 cells assessed as inhibition of viral surface antigen production; assay type: functional; summary of the method: as §2
[7] = Selectivity index, ratio of CC50 for human HepG2.2.15 cells to IC50 for HBV infected in human HepG2.2.15 cells assessed as inhibition of viral DNA replication; assay type: functional; summary of the method: as §2

Row | SMILES | IC50 (Hepatitis B virus [1]) | IC50 (Hepatitis B virus [2]) | IC50 (Hepatitis B virus [3]) | CC50 [4] | Ratio CC50/IC50 [5] | Ratio CC50/IC50 [6] | Ratio CC50/IC50 [7]
1 | CCC(=O)O[C@H]1C[C@@H]2C(=CC[C@@H]3[C@@]2(C)C(=O)C[C@]2(C)[C@@H]([C@@](C)(O)C(=O)CCC(C)(C)OC(C)=O)[C@H](O)C[C@@]32C)C(C)(C)[C@@H]1OC(=O)CC | 596 µM | 7.2 µM | 9.9 µM | > 596 µM | >1 | >60 | >83.4
2 | CCOCC(=O)O[C@H]1C[C@H]2[C@]3(C)C(=O)C[C@]4(C)[C@@H]([C@@](C)(O)C(=O)CCC(C)(C)OC(C)=O)[C@H](OC(=O)COCC)C[C@@]4(C)[C@@H]3C[C@H]3O[C@]32C(C)(C)[C@@H]1OC(=O)COCC | > 633 µM | > 633 µM | > 633 µM | > 633 µM |  |  | 
3 | CC(=O)OC(C)(C)CCC(=O)[C@](C)(O)[C@H]1[C@H](O)C[C@@]2(C)[C@@H]3C[C@H]4O[C@@]45[C@@H](C[C@H](O)[C@@H](O)C5(C)C)[C@]3(C)C(=O)C[C@]12C | > 1740 µM | 11.6 µM | > 1740 µM | > 1740 µM |  |  | >150.5
4 | COCC(=O)O[C@H]1C[C@H]2[C@]3(C)C(=O)C[C@]4(C)[C@@H]([C@@](C)(O)C(=O)CCC(C)(C)OC(C)=O)[C@H](OC(=O)COC)C[C@@]4(C)[C@@H]3C[C@H]3O[C@]32C(C)(C)[C@@H]1OC(=O)COC | 592 µM | > 1110 µM | > 1110 µM | > 1110 µM | >1.9 |  | 
5 | CC(=O)O[C@H]1C[C@H]2[C@]3(C)C(=O)C[C@]4(C)[C@@H]([C@@](C)(O)C(=O)CCC(C)(C)OC(C)=O)[C@H](OC(C)=O)C[C@@]4(C)[C@@H]3C[C@@H](O)[C@@]2(OC(=O)c2cccc(Cl)c2)C(C)(C)[C@@H]1OC(C)=O | 327 µM | > 1050 µM | 178 µM | > 1050 µM | >3.2 | >5.9 | 
6 | CCOCC(=O)O[C@H]1C[C@@H]2C(=CC[C@@H]3[C@@]2(C)C(=O)C[C@]2(C)[C@@H]([C@@](C)(O)C(=O)CCC(C)(C)OC(=O)COCC)[C@H](OC(=O)COCC)C[C@@]32C)C(C)(C)[C@@H]1OC(=O)COCC | > 1450 µM | 81.4 µM | 225 µM | > 1450 µM |  | >6.4 | >17.8
7 | CC(=O)OC(C)(C)CCC(=O)[C@](C)(O)[C@H]1[C@H](O)C[C@@]2(C)[C@@H]3CC=C4[C@@H](C[C@H](O)[C@@H](O)C4(C)C)[C@]3(C)C(=O)C[C@]12C [HEMSLECIN A] | > 66.2 µM | 11.4 µM | > 66.2 µM | 66.2 µM | <1 | <1 | 5.8
8 | CCC(=O)O[C@H]1C[C@H]2[C@]3(C)C(=O)C[C@]4(C)[C@@H]([C@@](C)(O)C(=O)CCC(C)(C)OC(C)=O)[C@H](OC(=O)CC)C[C@@]4(C)[C@@H]3C[C@H]3O[C@]32C(C)(C)[C@@H]1OC(=O)CC | > 1670 µM | > 1670 µM | 768 µM | > 1670 µM |  | >2.2 | 
9 | CCCC(=O)O[C@H]1C[C@@H]2C(=CC[C@@H]3[C@@]2(C)C(=O)C[C@]2(C)[C@@H]([C@@](C)(O)C(=O)CCC(C)(C)OC(C)=O)[C@H](O)C[C@@]32C)C(C)(C)[C@@H]1O | > 12.4 µM | 6.1 µM | > 12.4 µM | 12.4 µM | <1 | <1 | 2
10 | CC(=O)O[C@H]1C[C@@H]2C(=CC[C@@H]3[C@@]2(C)C(=O)C[C@]2(C)[C@@H]([C@@](C)(O)C(=O)CCC(C)(C)OC(C)=O)[C@H](OC(C)=O)C[C@@]32C)C(C)(C)[C@@H]1OC(C)=O | > 807 µM | 17.3 µM | > 807 µM | > 807 µM |  |  | >46.6

More lines, main results first:

Row | IC50 (Hepatitis B virus [1]) | IC50 (Hepatitis B virus [2]) | IC50 (Hepatitis B virus [3]) | SMILES | CC50 [4] | Ratio CC50/IC50 [5] | Ratio CC50/IC50 [6] | Ratio CC50/IC50 [7]
11 | > 710 µM | > 710 µM | > 710 µM | CCOCC(=O)O[C@H]1C[C@H]2[C@]3(C)C(=O)C[C@]4(C)[C@@H]([C@@](C)(O)C(=O)CCC(C)(C)OC(C)=O)[C@H](OC(=O)COCC)C[C@@]4(C)[C@@H]3C[C@@H](O)[C@@]2(OC(=O)c2cccc(Cl)c2)C(C)(C)[C@@H]1OC(=O)COCC | > 710 µM |  |  | 
12 | > 650 µM | 19 µM | > 650 µM | CCC(=O)O[C@H]1C[C@@H]2C(=CC[C@@H]3[C@@]2(C)C(=O)C[C@]2(C)[C@@H]([C@@](C)(O)C(=O)CCC(C)(C)OC(C)=O)[C@H](OC(C)=O)C[C@@]32C)C(C)(C)[C@@H]1OC(=O)CC | > 650 µM |  |  | >34.2
13 | > 6.3 µM | 4.7 µM | > 6.3 µM | CCCC(=O)O[C@@H]1[C@@H](O)C[C@@H]2C(=CC[C@@H]3[C@@]2(C)C(=O)C[C@]2(C)[C@@H]([C@@](C)(O)C(=O)CCC(C)(C)OC(C)=O)[C@H](O)C[C@@]32C)C1(C)C | 6.3 µM | <1 | <1 | 1.3
14 | > 560 µM | 10 µM | > 560 µM | CCOCC(=O)O[C@H]1C[C@@H]2C(=CC[C@@H]3[C@@]2(C)C(=O)C[C@]2(C)[C@@H]([C@@](C)(O)C(=O)CCC(C)(C)OC(C)=O)[C@H](OC(=O)COCC)C[C@@]32C)C(C)(C)[C@@H]1OC(=O)COCC | > 560 µM |  |  | >55.8
15 | 14.4 µM | 4.7 µM | 15.6 µM | CCC(=O)O[C@H]1C[C@@H]2C(=CC[C@@H]3[C@@]2(C)C(=O)C[C@]2(C)[C@@H]([C@@](C)(O)C(=O)CCC(C)(C)OC(C)=O)[C@H](O)C[C@@]32C)C(C)(C)[C@@H]1O | 126 µM | 8.7 | 8.1 | 
16 | > 719 µM | 51.2 µM | > 719 µM | COc1cccc(/C=C/C(=O)O[C@H]2C[C@@H]3C(=CC[C@@H]4[C@@]3(C)C(=O)C[C@]3(C)[C@@H]([C@@](C)(O)C(=O)CCC(C)(C)OC(C)=O)[C@H](OC(=O)/C=C/c5cccc(OC)c5)C[C@@]43C)C(C)(C)[C@@H]2OC(=O)/C=C/c2cccc(OC)c2)c1 | > 719 µM |  |  | >14
17 | 30.9 µM | 7.2 µM | 24 µM | CC(=O)OC(C)(C)CCC(=O)[C@](C)(O)[C@H]1[C@H](O)C[C@@]2(C)[C@@H]3C[C@@H](O)[C@]4(OC(=O)c5cccc(Cl)c5)[C@@H](C[C@H](O)[C@@H](O)C4(C)C)[C@]3(C)C(=O)C[C@]12C | 366 µM | 11.9 | 15.3 | 50.9
18 | > 1740 µM | > 1740 µM | > 1740 µM | COCC(=O)O[C@H]1C[C@H]2[C@]3(C)C(=O)C[C@]4(C)[C@@H]([C@@](C)(O)C(=O)CCC(C)(C)OC(C)=O)[C@H](OC(=O)COC)C[C@@]4(C)[C@@H]3C[C@@H](O)[C@@]2(OC(=O)c2cccc(Cl)c2)C(C)(C)[C@@H]1OC(=O)COC | > 1740 µM |  |  | 
19 | > 60.6 µM | 31.4 µM | > 60.6 µM | CC(C)(O)CCC(=O)[C@](C)(O)[C@H]1[C@H](O)C[C@@]2(C)[C@@H]3CC=C4[C@@H](C[C@H](O)[C@@H](O)C4(C)C)[C@]3(C)C(=O)C[C@]12C | 60.6 µM | <1 | <1 | 1.9
20 |  | 0.49 µM | 1570 µM | C[C@H](Cn1cnc2c(N)ncnc21)OCP(=O)(O)O [TENOFOVIR ANHYDROUS] | > 1740 µM | >1.5 | >1.1 | >3571.4
21 | > 184 µM | 84.6 µM | 101 µM | CCOCC(=O)O[C@H]1C[C@@H]2C(=CC[C@@H]3[C@@]2(C)C(=O)C[C@]2(C)[C@@H]([C@@](C)(O)C(=O)CCC(C)(C)O)[C@H](OC(=O)COCC)C[C@@]32C)C(C)(C)[C@@H]1OC(=O)COCC | 184 µM | <1 | 1.8 | 2.2
22 | > 254 µM | 2.8 µM | 190 µM | CC(=O)O[C@@H]1[C@@H](O)C[C@@H]2C(=CC[C@@H]3[C@@]2(C)C(=O)C[C@]2(C)[C@@H]([C@@](C)(O)C(=O)CCC(C)(C)OC(C)=O)[C@H](O)C[C@@]32C)C1(C)C | 254 µM | <1 | 1.3 | 89.7
23 | > 961 µM | > 961 µM | > 961 µM | CC(=O)O[C@H]1C[C@H]2[C@]3(C)C(=O)C[C@]4(C)[C@@H]([C@@](C)(O)C(=O)CCC(C)(C)OC(C)=O)[C@H](OC(C)=O)C[C@@]4(C)[C@@H]3C[C@H]3O[C@]32C(C)(C)[C@@H]1OC(C)=O | > 961 µM |  |  | 
24 | 401 µM | > 618 µM | > 618 µM | CCCC(=O)O[C@H]1C[C@H]2[C@]3(C)C(=O)C[C@]4(C)[C@@H]([C@@](C)(O)C(=O)CCC(C)(C)OC(C)=O)[C@H](OC(=O)CCC)C[C@@]4(C)[C@@H]3C[C@H]3O[C@]32C(C)(C)[C@@H]1OC(=O)CCC | > 618 µM | >2 |  | 
